Compound activity deposited in PubChem BioAssay by several laboratories.
Only some compounds are listed: those with a hit (about 1.7% of all), similar ones and a draw of the others.
IDE cell activ = IDE (human) activation, cell-based; P14735; HEK cells, FAbeta-B cleavage, fluorescence polarization; 0% vehicle, 100% cell-free pure enzyme wells; activation, % at 5.96 µM; 340,000 tested, 0.073% active;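 active = activation above the mean of all tested compounds plus 3 SD, set per screening campaign, cut at about 17% in these data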
TPT1 inh = C. albicans TPT1 enzyme inhibition; recombinant caTPT1, FP RNA substrate dephosphorylation; inhibition, % at 5 µM; 300,000 tested, 0.81% active;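 active = inhibition above the mean of all tested compounds plus 3 SD, set per screening campaign, cut at about 24% in these data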
IDE inh = cellular human IDE inhibition. 320,000 tested, 0.41% active. inhibition, % at 5.59 µM. HEK cells, FAbetaB cleavage, fluorescence polarization. P14735;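 active = percent inhibition above the average of all tested compounds plus 3 SD, set per screening campaign, cut at about 16% in these data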;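 also: IDE supplied by intact live HEK cells; FP after avidin binding of uncleaved biotin substrate so inhibition keeps polarization high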
HNF4A DNA FP = change in binding of human HNF4 alpha to DNA; HNF4a-FITC DNA binding, fluorescence polarization, 1 h; activity change, % at 10 µM; 360,000 tested, 0.3% active; AID 1224865; in the data active = activity change above about 30%, passing the limit was not always enough
Rpn11 block = inhibitors of human proteasome Rpn11. human 26S proteasome, Ub4-pepOG fluorescence polarization; 20S core pre-blocked with epoxomicin. 360,000 tested, 0.59% active. O00487. inhibition, % at 20 µM;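 active = inhibition at 20 µM, scaled to each plate's controls, above about 33%, limit read from the data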
CSN deneddyl inh = blocks human CSN-mediated cullin deneddylation; inhibition, % at 12.5 µM; AID 651999; Purified CSN, SCF-Nedd8-OG deneddylation, fluorescence polarization; 360,000 tested, 0.38% active; Q92905;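 active = pattern-corrected inhibition above about 35%, with an unprinted fluorescence ratio check between 0.5 and 1.5, limit read from the data, passing the limit was not always enough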
Target sequence (Q92905 whole entry, looked up, one chain of several): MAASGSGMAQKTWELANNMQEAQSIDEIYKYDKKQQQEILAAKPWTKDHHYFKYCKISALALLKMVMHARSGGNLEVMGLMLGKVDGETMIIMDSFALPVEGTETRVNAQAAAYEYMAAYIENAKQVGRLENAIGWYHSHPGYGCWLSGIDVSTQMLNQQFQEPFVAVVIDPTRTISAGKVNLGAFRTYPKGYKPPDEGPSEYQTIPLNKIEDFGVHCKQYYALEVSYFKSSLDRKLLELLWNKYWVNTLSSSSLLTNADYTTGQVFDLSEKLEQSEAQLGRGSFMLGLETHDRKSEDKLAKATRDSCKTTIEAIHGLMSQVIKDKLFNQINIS
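Material: human Csn5 produced in HEK293T cells; Input: enzyme 0.24 nM; Reagent: SCFSkp2-Nedd8OG substrate at 10 nM final; Dosing: 12.5 µM compound; Incubation: 90 min reaction at room temperature; Detection: fluorescence polarization of the substrate; Evaluation: % inhibition of substrate cleavage by Csn5; Control set: substrate-only high control, full reaction low control.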
IDE inh confirm = confirmation of human insulin-degrading enzyme inhibitors in cells | shares compounds with IDE inh | HEK cells, FAbetaB cleavage, fluorescence polarization | inhibition, % at 5.59 µM | 1,200 tested, 51% active;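 active = mean inhibition across triplicate wells above the cutoff set by the earlier primary insulin-degrading enzyme screen, cut at about 16% in these data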
HEK293 tox = HEK cell cytotoxicity, counter-screen for IDE inhibitors; shares compounds with IDE inh; HEK293 cytotoxicity, ATP luminescence; inhibition, % at 5.59 µM; 1,200 tested, 28% active; AID 449730; in the data active = inhibition above about 22%
FP fluor counter = counter-screen for IDE inhibitors: fluorescent artifacts | shares compounds with IDE inh | 30 tested, under 10 active | FP counterscreen for fluorescent artifacts, IDE probe project | IC50, µM | AID 588718; call rule not given here
A number is an active result; . = inactive; / = not tested or not shown.

SMILES	IDE cell activ	TPT1 inh	IDE inh	HNF4A DNA FP	Rpn11 block	CSN deneddyl inh	IDE inh confirm	HEK293 tox	others
Cc1ccccc1CNS(=O)(=O)c1c(C(=O)N2CCCC2)c(C)n(C)c1C	.	.	.	.	.	.	/	/
O=Cc1ccc(N2N=C(c3ccccc3)CC2c2ccccc2)cc1 (stereo not given)	.	.	.	.	.	.	/	/
Cc1ccc(N2CCN(C3=NC(=O)/C(=C\c4cn[nH]c4-c4ccccc4)S3)CC2)cc1	.	.	31	.	.	.	.	26
O=C(OCC1OC(n2ccc(=O)[nH]c2=O)C2OC12)c1ccccc1 (stereo not given)	.	/	/	.	.	.	/	/
COc1cc(/C=C(\C#N)c2ccccn2)ccc1OCc1ccccc1Cl	.	.	.	.	.	.	/	/
O=C(Nn1c(O)c(C=C2N=c3ccccc3=N2)sc1=S)c1ccccc1Cl	.	.	17.1	.	.	.	.	.
NC(c1csc(Nc2nncc3ccccc23)n1)C1CCCCC1 (stereo not given)	/	/	/	.	.	.	/	/
Cn1c(SCc2nc3ccccc3[nH]2)nnc1-c1cccc(Cl)c1	/	/	/	/	/	/	/	/	FP fluor counter=.
Fc1ccc2nc(-c3ccccc3)ccc2c1	/	/	/	.	.	.	/	/
CC(NC(=O)c1cccc(S(=O)(=O)N2CCCCCC2)c1)c1ccccc1 (stereo not given)	.	/	.	.	.	.	/	/
COc1ccc(C(=O)N2CCN(C(=O)C3COc4ccccc4O3)CC2)cc1OC (stereo not given)	.	.	17	.	.	.	16	.	FP fluor counter=.
CN(C)C(=O)c1cc(C(=O)c2ccc(F)cc2C(F)(F)F)c[nH]1	.	.	.	.	.	.	/	/
COc1cccc(OCC(=O)O/N=C(\N)c2ccc(OC)c(OC)c2)c1	.	.	.	.	.	.	/	/
Cc1ccc(C2=NOC(C)(c3nnc(Cc4ccccc4)o3)C2)cc1 (stereo not given)	.	.	.	.	.	.	/	/
c1ccc2c(c1)[nH]c1c(N3CCOCC3)ncnc12	.	.	18	.	.	.	.	.
CCOc1ccc(-n2nc3c(Cl)nnc(C)c3c2C)cc1	.	.	.	.	.	.	/	/
CCC(=O)NC(c1cccs1)c1cc(Cl)c2ccccc2c1O (stereo not given)	.	/	17.3	.	.	.	.	.
O=c1c2cc(F)ccc2sn1-c1ccccc1	.	/	60.0	.	.	.	32.6	82.8
O=C(CSc1nnc(-c2cccnc2)n1-c1ccccc1)N1CCN(c2ccc(F)cc2)CC1	.	.	21	.	.	.	.	.
COc1cccc(-c2nnc(SCc3nc4ccccc4[nH]3)n2Cc2ccco2)c1	/	/	/	/	/	/	/	/	FP fluor counter=.
Cc1cc([N+](=O)[O-])cc(C)c1OCC(=O)N/N=C/c1ccc(OC(=O)c2ccccc2)cc1	.	.	20	.	.	.	.	.
CSc1ncccc1C(=O)OCC(=O)NC1CCCc2ccccc21 (stereo not given)	.	/	19.5	.	.	.	.	.
CCOC(=O)c1cc(-c2ccco2)nn1-c1ccc(C)cc1	.	.	.	.	.	.	/	/
COc1ccc(S(=O)(=O)N2CCC(C(=O)NCc3ccccc3)CC2)cc1OC	.	.	.	.	.	.	/	/
Clc1ccc2[nH]c3c(NCC4CCCO4)ncnc3c2c1 (stereo not given)	/	.	38	/	/	/	17	34
c1ccc(-c2nnc(SCc3nc4ccccc4[nH]3)n2Cc2ccco2)cc1	.	.	.	.	.	.	/	/
Cc1nc(NC(=O)/C=C/c2ccccc2)sc1C(=O)Nc1ccc(Cl)cc1	.	.	.	.	.	.	/	/
CCOC(=O)C1(Cc2ccc(Cl)cc2)CCN(C(=O)C2CCCO2)CC1 (stereo not given)	.	.	.	.	.	.	/	/
Clc1ccc2[nH]c3c(NCCN4CCOCC4)ncnc3c2c1	.	.	19	.	.	.	.	.
CC(=O)Nc1ccc(C(=O)CS(=O)(=O)c2ccc(C)cc2)cc1	.	.	.	.	.	.	/	/
